How the values were obtained:
Mus musculus = test: Inhibition of LPS-induced TNFalpha release in mouse at 20 mg/kg, po; type: functional; settings: OF1
How it was run: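 Female OF1 mice, eight weeks old, given compound orally by gavage as a DMSO/cornoil solution at 20 mg/kg. One hour after dosing, LPS (20 mg/kg) injected iv to stimulate TNF-α release into plasma. Blood collected one hour later; plasma TNF-α measured by mouse-specific ELISA; reported as % inhibition.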

[1] = biological target: Mitogen-activated protein kinase 14 (Mus musculus, UniProt P47811); test: Inhibitory activity against murine p38-alpha MAPK
Sequence of Mitogen-activated protein kinase 14 (P47811 whole entry): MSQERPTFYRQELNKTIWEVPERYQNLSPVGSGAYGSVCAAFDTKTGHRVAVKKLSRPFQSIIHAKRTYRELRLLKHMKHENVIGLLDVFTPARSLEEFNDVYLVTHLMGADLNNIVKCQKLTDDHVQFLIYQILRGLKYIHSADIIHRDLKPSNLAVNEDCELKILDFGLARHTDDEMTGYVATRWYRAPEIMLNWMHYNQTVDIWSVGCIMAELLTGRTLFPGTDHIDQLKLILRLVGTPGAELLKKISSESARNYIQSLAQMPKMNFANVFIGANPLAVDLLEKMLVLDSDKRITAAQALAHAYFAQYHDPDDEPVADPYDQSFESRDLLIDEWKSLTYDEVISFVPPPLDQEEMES
How it was run: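 Kinase assay with phosphorylated His-tagged p38α MAP kinase of murine origin (10 ng/well). Substrate was immobilised GST-ATF-2, with 120 µM cold ATP present. Result expressed as IC50 (nM).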

Rattus norvegicus [2] = test: Inhibition of adjuvant-induced arthritis in rat at 25 mg/kg, po; type: functional; settings: Wistar
How it was run: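 Female Wistar rats immunized with Mycobacterium tuberculosis on day 0. Compound dosed orally at 25 mg/kg twice daily from day 14 to day 20. Joint swelling measured on day 20; paw swelling inhibition expressed as %.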

[3] = biological target: Hepatocyte growth factor receptor (Homo sapiens, UniProt P08581); test: Inhibitory activity against c-Met
[4] = AUC in rat; type: ADME, organism-based; settings: plasma
[5] = biological target: T1, Fibroblast growth factor receptor (Homo sapiens, UniProt P22607+P11362+P22455+P21802); test: Inhibitory activity against FGFR; type: protein assay
[6] = biological target: Insulin-like growth factor 1 receptor (Homo sapiens) (UniProt P08069); test: Inhibition of IGF1R at 10 uM
Sequence of Insulin-like growth factor 1 receptor (Homo sapiens) (P08069 31-736 limits assumed): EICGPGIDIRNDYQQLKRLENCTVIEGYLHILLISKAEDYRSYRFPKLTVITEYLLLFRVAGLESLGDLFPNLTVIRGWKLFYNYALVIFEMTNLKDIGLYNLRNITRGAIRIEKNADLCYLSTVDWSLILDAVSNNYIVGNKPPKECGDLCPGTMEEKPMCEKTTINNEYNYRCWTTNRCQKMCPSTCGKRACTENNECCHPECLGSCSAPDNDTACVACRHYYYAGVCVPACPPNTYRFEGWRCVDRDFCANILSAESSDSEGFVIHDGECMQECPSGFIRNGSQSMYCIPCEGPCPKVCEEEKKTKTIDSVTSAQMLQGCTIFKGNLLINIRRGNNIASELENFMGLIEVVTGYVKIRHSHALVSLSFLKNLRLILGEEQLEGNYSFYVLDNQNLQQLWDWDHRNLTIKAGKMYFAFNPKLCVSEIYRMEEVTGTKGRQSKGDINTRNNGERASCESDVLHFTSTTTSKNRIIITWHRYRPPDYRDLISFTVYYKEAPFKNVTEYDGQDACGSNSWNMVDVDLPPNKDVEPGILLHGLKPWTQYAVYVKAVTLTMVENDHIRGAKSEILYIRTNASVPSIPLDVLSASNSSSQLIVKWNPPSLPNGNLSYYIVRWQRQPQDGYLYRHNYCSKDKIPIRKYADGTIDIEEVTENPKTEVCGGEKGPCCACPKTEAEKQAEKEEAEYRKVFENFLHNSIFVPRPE
Sequence of Insulin-like growth factor 1 receptor (Homo sapiens) (P08069 741-1367 limits assumed): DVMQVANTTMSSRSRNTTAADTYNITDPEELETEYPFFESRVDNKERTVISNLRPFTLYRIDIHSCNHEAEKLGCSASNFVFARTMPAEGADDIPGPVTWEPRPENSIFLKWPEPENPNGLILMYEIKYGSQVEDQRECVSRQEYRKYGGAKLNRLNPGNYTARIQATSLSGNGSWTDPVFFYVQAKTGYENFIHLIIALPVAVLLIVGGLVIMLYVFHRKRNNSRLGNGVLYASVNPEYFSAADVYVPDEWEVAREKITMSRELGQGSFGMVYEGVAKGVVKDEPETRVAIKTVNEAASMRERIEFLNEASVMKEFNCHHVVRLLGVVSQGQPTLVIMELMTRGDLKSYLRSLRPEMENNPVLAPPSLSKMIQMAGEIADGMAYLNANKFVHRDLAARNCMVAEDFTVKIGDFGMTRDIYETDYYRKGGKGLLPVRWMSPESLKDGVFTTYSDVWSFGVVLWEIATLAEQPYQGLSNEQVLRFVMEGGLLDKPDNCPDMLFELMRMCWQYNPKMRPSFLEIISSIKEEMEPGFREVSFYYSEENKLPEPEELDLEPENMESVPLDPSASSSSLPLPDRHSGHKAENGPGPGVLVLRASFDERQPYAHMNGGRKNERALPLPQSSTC

[7] = biological target: Mitogen-activated protein kinase 9 (Homo sapiens, UniProt P45984); test: Inhibitory activity against JNK2
Sequence of Mitogen-activated protein kinase 9 (P45984 whole entry): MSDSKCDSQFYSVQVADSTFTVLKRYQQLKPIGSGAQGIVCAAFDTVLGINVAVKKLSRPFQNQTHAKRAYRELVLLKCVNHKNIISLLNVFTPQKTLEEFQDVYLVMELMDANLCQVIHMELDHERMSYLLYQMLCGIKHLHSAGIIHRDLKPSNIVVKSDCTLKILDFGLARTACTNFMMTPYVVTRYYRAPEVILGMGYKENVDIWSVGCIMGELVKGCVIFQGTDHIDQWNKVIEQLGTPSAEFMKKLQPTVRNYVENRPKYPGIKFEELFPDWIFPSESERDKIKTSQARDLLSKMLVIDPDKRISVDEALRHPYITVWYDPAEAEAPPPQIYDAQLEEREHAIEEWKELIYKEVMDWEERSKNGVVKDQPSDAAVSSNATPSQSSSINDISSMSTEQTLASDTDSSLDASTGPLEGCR

[8] = Oral bioavailability in rat; type: ADME, organism-based; settings: in vivo
[9] = biological target: T2, Receptor tyrosine-protein kinase erbB-2 (Homo sapiens, UniProt P04626); test: Inhibitory activity against HER2
T2 sequence (P04626 whole entry): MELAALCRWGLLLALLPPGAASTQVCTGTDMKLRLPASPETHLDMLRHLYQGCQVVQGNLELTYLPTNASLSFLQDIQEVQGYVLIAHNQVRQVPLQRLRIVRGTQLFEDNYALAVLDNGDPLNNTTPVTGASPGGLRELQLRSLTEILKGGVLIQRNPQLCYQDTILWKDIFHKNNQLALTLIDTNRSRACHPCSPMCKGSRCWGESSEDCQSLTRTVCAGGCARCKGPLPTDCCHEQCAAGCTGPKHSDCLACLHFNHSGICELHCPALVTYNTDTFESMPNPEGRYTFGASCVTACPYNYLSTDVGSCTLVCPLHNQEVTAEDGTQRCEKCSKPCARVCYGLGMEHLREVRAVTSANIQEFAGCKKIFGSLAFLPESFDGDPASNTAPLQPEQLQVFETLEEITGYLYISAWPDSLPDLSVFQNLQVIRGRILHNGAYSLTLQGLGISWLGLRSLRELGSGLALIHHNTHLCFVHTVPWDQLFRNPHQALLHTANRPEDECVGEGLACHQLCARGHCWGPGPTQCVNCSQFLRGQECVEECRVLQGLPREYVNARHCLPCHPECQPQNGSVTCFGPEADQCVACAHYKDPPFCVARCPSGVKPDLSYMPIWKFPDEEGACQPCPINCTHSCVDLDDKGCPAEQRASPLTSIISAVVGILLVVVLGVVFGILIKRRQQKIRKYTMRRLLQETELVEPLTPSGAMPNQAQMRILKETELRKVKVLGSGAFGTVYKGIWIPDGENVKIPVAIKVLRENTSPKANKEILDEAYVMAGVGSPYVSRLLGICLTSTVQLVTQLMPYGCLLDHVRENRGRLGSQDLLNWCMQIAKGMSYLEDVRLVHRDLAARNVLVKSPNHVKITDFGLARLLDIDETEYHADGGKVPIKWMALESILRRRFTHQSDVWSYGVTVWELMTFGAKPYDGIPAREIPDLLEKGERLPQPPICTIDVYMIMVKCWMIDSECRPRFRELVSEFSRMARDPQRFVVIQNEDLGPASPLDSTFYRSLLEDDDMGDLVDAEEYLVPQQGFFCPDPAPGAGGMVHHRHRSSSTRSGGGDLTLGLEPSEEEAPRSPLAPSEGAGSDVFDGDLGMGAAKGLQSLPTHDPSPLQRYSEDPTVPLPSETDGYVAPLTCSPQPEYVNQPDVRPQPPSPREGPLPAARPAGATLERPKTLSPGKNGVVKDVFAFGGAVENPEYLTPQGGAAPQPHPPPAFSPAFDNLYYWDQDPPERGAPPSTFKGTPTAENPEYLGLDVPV

[10] = biological target: T3, Epidermal growth factor receptor (Homo sapiens, UniProt P00533); test: Inhibitory activity against HER1
T3 sequence (P00533 whole entry): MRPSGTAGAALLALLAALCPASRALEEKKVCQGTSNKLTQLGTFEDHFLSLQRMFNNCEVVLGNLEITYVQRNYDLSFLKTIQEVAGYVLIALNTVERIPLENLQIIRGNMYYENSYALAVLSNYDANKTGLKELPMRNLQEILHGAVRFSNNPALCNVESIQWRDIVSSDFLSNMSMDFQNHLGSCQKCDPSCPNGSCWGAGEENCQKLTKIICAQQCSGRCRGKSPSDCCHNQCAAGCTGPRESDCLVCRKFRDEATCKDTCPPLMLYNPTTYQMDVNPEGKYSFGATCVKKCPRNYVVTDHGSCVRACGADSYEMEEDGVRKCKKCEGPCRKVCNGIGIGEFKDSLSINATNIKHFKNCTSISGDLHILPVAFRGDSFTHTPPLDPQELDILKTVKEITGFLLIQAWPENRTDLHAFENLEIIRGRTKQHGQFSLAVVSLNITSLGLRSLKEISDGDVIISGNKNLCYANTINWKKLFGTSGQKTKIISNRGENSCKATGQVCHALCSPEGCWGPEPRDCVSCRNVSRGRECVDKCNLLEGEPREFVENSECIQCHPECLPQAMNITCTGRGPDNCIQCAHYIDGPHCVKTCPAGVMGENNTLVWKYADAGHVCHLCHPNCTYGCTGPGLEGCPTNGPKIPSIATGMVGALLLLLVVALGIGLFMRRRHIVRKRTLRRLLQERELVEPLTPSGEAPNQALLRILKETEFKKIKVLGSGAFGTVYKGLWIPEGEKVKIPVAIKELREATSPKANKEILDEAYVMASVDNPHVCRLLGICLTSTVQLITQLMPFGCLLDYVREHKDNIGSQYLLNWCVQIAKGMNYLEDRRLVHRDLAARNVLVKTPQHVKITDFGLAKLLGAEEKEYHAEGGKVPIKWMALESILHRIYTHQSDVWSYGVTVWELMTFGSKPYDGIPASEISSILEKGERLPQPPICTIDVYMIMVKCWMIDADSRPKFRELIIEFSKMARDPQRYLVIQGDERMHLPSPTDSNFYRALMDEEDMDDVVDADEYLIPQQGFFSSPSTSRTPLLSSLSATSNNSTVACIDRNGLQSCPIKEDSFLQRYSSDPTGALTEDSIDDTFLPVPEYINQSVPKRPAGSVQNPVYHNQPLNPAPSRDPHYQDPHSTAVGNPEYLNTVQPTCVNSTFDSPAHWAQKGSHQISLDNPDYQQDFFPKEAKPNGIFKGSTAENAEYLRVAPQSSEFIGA

[11] = biological target: RAF proto-oncogene serine/threonine-protein kinase (Homo sapiens) (UniProt P04049); test: Inhibition of c-Raf at 10 uM
Rattus norvegicus [12] = test: Inhibition of collagen-induced arthritis in rat at 10 mg/kg, po; type: functional
How it was run: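 Collagen-induced arthritis in rats. Compounds given orally once daily (q.d.) for 10 days; swelling inhibition recorded.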

[13] = Cmax in rat administered at 1 mg/kg, po; type: ADME, organism-based; design: dose 1 mg/kg, route oral; settings: in vivo
[14] = biological target: Cyclin-dependent kinase 1 (Homo sapiens) (UniProt P06493); test: Inhibition of CDK1 at 10 uM
Sequence of Cyclin-dependent kinase 1 (Homo sapiens) (P06493 whole entry, looked up): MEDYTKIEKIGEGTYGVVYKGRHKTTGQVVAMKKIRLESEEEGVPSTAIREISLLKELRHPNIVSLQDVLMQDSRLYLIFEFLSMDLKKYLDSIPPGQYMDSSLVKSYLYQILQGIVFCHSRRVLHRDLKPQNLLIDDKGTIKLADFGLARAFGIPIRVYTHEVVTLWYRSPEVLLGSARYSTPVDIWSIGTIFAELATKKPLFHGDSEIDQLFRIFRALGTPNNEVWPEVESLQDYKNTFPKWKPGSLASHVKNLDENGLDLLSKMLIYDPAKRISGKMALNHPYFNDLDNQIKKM

[15] = Half life in rat; type: ADME, organism-based; settings: in vivo
[16] = biological target: T3, Epidermal growth factor receptor; settings: 10 uM
[17] = biological target: T1, Fibroblast growth factor receptor; test: Inhibition of FGFR at 10 uM; type: protein assay
[18] = biological target: T2, Receptor tyrosine-protein kinase erbB-2; test: Inhibition of HER2 at 10 uM
[19] = biological target: Mast/stem cell growth factor receptor Kit (Homo sapiens) (UniProt P10721); test: Inhibition of c-Kit at 10 uM

Row | SMILES | IC50 [1] | bioavailability [8] | inhibition in vivo at 20 mg/kg (Mus musculus) | inhibition in vivo at 25 mg/kg (Rattus norvegicus [2]) | other results
1 | COc1ccc(CCC(C)(C)O)cc1-c1[nH]nc2nc(Nc3ccc(F)cc3F)ncc12 | 0.047 µM | – | 98% | 36% | –
2 | COc1ccc(C#CC(C)(C)N)cc1-c1[nH]nc2nc(Nc3ccc(F)cc3F)ccc12 | 0.02 µM | 95% | 98% | 49% | AUC [4]: 422 ng·h/mL; inhibition [6]: 0%; IC50 [7]: 100 µM; Cmax [13]: 52 nM; inhibition [14]: 0%; inhibition in vivo at 10 mg/kg (Rattus norvegicus [12]): 85%
3 | COc1ccc(CNC2CCCC2)cc1-c1[nH]nc2nc(Nc3ccc(F)cc3F)ccc12 | 0.058 µM | – | 38% | – | –
4 | COc1ccc(C(=O)N2CCNCC2)cc1-c1[nH]nc2nc(Nc3ccc(F)cc3F)ccc12 | 0.28 µM | – | 3% | – | –
5 | COc1ccc(CCC(C)(C)N)cc1-c1[nH]nc2nc(Nc3ccc(F)cc3F)ncc12 | 0.043 µM | – | 68% | – | –
6 | COc1ccc(C#CC(C)(C)O)cc1-c1[nH]nc2nc(Nc3ccc(F)cc3F)ncc12 | 0.019 µM | – | 98% | 34% | –
7 | COc1ccc(CCC(C)(C)O)cc1-c1[nH]nc2nc(Nc3ccc(F)cc3F)cnc12 | 0.021 µM | – | 94% | – | –
8 | COc1ccc(CCC(C)(C)N)cc1-c1[nH]nc2nc(Nc3ccc(F)cc3F)ccc12 | 0.033 µM | 20% | 78% | 9% | Cmax [13]: 11 nM
9 | COc1ccc(C(=O)O)cc1-c1[nH]nc2nc(Nc3ccc(F)cc3F)ccc12 | 0.2 µM | – | – | – | –
10 | COc1ccc(CNC2CCOCC2)cc1-c1n[nH]c2nc(Nc3ccc(F)cc3F)ccc12 | 0.094 µM | – | 80% | 46% | inhibition in vivo at 10 mg/kg (Rattus norvegicus [12]): 10%
11 | COc1ccc(CCC(C)(C)N)cc1-c1[nH]nc2nc(Nc3ccc(F)cc3F)cnc12 | 0.029 µM | – | 0% | – | –

Compounds with a lower IC50 [1], results first:

Row | IC50 [1] | bioavailability [8] | SMILES | inhibition in vivo at 20 mg/kg (Mus musculus) | inhibition in vivo at 25 mg/kg (Rattus norvegicus [2]) | other results
12 | 0.011 µM | – | COc1ccc(CCCN(C)C)cc1-c1[nH]nc2nc(Nc3ccc(F)cc3F)ncc12 | 93% | – | –
13 | 0.012 µM | 16% | COc1ccc(C#CC(C)(C)N)cc1-c1[nH]nc2nc(Nc3ccc(F)cc3F)ncc12 | 85% | 69% | IC50 [3]: 1.5 µM; AUC [4]: 512 ng·h/mL; IC50 [5]: 10 µM; inhibition [6]: 0%; IC50 [7]: 8.3 µM; IC50 [9]: 5 µM; IC50 [10]: 5.2 µM; inhibition [11]: 0%; inhibition in vivo at 10 mg/kg (Rattus norvegicus [12]): 75%
14 | 0.005 µM | 26% | COc1ccc(C(=O)NC2CCCC2)cc1-c1[nH]nc2nc(Nc3ccc(F)cc3F)ccc12 | 97% | 34% | half-life [15]: 1.6 h; Cmax [13]: 6 nM
15 | 0.014 µM | – | COc1ccc(CCCN2CCN(C)CC2)cc1-c1[nH]nc2nc(Nc3ccc(F)cc3F)ncc12 | 73% | – | –
16 | 0.0006 µM | – | COc1ccc(C#CCN(C)C)cc1-c1[nH]nc2nc(Nc3ccc(F)cc3F)ncc12 | 96% | – | –
17 | 0.01 µM | 9% | COc1ccc(C#CC(C)(C)N)cc1-c1[nH]nc2nc(Nc3ccc(F)cc3F)cnc12 | 98% | 37% | half-life [15]: 2.6 h
18 | 0.007 µM | 22% | COc1ccc(C#CC(C)(C)O)cc1-c1[nH]nc2nc(Nc3ccc(F)cc3F)cnc12 | 98% | 41% | inhibition [16]: 0%; inhibition [17]: -5%; IC50 [7]: > 100 µM; inhibition [18]: 0%; Cmax [13]: 160 nM; inhibition [19]: 0%; inhibition in vivo at 10 mg/kg (Rattus norvegicus [12]): 57%
19 | 0.0007 µM | 22% | COc1ccc(C(=O)NC2CCOCC2)cc1-c1[nH]nc2nc(Nc3ccc(F)cc3F)ccc12 | 97% | 28% | half-life [15]: 1.4 h; Cmax [13]: 6 nM
20 | 0.0009 µM | – | COc1ccc(C#CCN2CCN(C)CC2)cc1-c1[nH]nc2nc(Nc3ccc(F)cc3F)ncc12 | 96% | – | –
